# PMC10839117 (Cell chemical biology, 2023)
# Entries after “also recorded” stand apart in the source; their conditions may differ. Primed or numbered codes have the meaning given here. Where no end group is shown, it is not given here. [ ]: non-standard residue; d: D form. two‑PEG linker = not defined here; YHJ1039 = not defined here; PEG2′ = two-PEG linker
# T1: KLHDC2 (Homo sapiens, UniProt Q9Y2U9)
# T1 sequence (Q9Y2U9 1-362): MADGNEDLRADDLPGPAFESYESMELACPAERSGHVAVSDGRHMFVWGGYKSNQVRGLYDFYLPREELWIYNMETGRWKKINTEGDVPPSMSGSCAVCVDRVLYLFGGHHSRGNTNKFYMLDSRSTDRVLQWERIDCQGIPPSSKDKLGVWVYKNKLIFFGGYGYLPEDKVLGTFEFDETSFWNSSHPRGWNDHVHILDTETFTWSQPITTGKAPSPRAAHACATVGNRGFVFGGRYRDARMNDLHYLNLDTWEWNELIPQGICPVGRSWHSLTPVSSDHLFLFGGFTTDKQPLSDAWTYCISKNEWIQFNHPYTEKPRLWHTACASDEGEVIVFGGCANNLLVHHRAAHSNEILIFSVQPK
# T2: NEK9 (Homo sapiens, UniProt Q8TD19)
# T2 sequence (Q8TD19 1-979): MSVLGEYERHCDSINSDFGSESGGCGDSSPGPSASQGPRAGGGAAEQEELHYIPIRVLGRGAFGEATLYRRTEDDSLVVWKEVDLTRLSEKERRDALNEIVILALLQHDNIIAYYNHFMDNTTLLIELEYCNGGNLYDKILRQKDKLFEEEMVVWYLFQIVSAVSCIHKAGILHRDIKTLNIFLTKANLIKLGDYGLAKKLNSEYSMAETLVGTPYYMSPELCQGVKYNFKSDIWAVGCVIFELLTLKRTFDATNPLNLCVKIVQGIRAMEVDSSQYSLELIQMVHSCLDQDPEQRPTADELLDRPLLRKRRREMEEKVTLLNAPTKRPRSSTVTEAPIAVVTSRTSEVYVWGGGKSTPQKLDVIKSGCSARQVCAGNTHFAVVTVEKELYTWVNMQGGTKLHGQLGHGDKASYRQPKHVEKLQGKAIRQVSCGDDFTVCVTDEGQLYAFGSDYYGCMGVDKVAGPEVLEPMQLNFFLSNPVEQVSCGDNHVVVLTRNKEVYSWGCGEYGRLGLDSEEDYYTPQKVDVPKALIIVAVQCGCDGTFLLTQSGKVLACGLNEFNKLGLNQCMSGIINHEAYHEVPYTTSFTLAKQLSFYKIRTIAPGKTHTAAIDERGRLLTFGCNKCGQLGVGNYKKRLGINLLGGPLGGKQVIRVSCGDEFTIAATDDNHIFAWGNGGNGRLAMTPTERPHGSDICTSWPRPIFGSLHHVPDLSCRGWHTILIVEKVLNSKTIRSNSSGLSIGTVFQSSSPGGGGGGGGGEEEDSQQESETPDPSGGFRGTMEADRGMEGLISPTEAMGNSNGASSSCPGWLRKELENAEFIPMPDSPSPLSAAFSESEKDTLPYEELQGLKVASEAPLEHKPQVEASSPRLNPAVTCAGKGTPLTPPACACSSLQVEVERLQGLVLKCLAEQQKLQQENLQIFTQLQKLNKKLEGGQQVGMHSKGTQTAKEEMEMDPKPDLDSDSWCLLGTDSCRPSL
# T3: His6-GST-KLHDC2 (residues 1-362, propellor domain, lacking the autoinhibitory C-terminus) (UniProt Q9Y2U9 1-362)
# T3 sequence (looked up): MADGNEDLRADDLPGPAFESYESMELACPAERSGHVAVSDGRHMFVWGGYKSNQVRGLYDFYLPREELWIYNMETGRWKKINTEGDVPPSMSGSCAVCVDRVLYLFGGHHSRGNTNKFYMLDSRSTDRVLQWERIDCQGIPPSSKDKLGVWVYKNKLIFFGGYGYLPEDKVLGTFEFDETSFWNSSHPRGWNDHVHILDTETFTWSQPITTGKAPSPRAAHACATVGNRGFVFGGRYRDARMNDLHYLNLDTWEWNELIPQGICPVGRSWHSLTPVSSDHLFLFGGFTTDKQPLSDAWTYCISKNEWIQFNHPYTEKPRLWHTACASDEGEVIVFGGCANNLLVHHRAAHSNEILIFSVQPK
# Assays:
# [1] = biological target: WEE1-nanoluciferase fusion protein (Homo sapiens, UniProt P30291); assay: WEE1 cellular engagement assay; format: cell-based; settings: nano-BRET, HEK-293T cells, one hour
# Chain of WEE1-nanoluciferase fusion protein (P30291 whole entry, the tested form may be a part): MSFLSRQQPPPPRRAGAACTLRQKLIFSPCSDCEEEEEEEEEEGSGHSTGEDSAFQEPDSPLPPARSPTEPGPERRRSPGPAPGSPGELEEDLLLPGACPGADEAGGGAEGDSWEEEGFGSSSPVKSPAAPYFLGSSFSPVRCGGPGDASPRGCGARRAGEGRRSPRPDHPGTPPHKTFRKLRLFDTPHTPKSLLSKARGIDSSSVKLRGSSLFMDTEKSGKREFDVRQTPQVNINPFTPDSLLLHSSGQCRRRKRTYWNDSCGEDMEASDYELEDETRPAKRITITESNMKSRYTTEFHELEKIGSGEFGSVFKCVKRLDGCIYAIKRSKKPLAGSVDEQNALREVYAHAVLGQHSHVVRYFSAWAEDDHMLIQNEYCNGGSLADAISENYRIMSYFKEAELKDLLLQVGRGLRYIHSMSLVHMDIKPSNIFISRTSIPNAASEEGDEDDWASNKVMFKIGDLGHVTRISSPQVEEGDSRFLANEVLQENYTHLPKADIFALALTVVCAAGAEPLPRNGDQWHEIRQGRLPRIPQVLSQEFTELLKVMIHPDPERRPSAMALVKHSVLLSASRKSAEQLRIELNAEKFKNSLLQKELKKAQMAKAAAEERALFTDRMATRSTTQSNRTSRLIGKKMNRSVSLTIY
# In short: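 HEK-293T cells were transiently transfected with a WEE1-nanoluciferase plasmid. The next day they were replated at 8,000 cells/well in phenol red-free DMEM with 4% FBS, together with K-5 tracer and 2 μM MLN4924. After 1 h, DMSO-normalised test compound was added. One hour later, nano-BRET detection reagent was added. The BRET ratio (610/450 nm) was normalised to DMSO wells.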
# [2] = tested on: NEK9, FAK, CDK4, CDK6, and WEE1; assay: Kinase degradation by Western blotting, MOLM-14 cells; format: cell-based, human; settings: 24 hours; for kinase degradation activity compared between compounds: Western blot, DB0614 comparison at 1 μM
# [3] = cited from earlier work
# KLHDC2 = biological target: T1, KLHDC2; assay: TR-FRET binding assay, KLHDC2
# MOLM-14 cells = assay: Cell proliferation assay; format: cell-based, human
# In short: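 MOLM-14 cells were plated at low density and treated in triplicate or quadruplicate with DMSO-balanced test compound, with or without MLN4924. After 72 h, CellTiter-Glo was added for 10–15 min at room temperature and luminescence was read. Signal was normalised to DMSO-only wells, or to DMSO plus MLN4924 at the matching MLN4924 concentration.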
# CDK4 [4] = biological target: T4, CDK4 (Homo sapiens, UniProt P11802); assay: Kinase degradation by Western blotting, CDK4; format: cell-based; settings: MOLM-14 cells
# T4 sequence (P11802 whole entry): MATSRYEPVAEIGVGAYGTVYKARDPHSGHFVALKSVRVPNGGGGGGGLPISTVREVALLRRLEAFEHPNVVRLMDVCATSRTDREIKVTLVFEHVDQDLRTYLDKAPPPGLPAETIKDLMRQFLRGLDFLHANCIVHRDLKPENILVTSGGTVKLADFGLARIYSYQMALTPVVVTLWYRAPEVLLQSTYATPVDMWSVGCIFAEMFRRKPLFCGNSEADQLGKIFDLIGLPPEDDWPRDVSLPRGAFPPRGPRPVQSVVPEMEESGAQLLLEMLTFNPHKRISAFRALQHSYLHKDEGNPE
# In short: (§1)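 MOLM-14 cells (RPMI-1640, 10% FBS, 37°C, 5% CO2) were exposed to test compound for 24 h. Cells were washed in PBS, lysed with protease inhibitors, and equal protein was boiled in SDS sample buffer. Blots were blocked for at least 1 h in TBST/5% milk, then probed with kinase antibodies at 1:1,000 and HRP secondaries at 1:10,000. DC50 was taken from quantitative Western blotting.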
# CDK6 = CDK6 (Homo sapiens, UniProt Q00534); assay: Kinase degradation by Western blotting, CDK6; format: cell-based; settings: read-out: DC50 CDK6, MOLM-14 cells, 24 hours
# Chain of CDK6 (Q00534 whole entry): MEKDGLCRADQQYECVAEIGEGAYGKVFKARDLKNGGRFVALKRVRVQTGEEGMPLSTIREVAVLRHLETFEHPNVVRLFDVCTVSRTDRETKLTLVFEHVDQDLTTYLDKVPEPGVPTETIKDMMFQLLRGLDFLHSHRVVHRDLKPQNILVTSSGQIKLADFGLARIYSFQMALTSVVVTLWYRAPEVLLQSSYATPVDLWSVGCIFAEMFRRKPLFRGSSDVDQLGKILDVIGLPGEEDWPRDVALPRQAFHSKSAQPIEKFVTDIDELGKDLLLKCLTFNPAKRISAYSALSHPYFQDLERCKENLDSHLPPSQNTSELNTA
# In short: as §1
# WEE1 = WEE1 (Homo sapiens, UniProt P30291); assay: Kinase degradation by Western blotting, WEE1; format: cell-based; settings: MOLM-14 cells
# Chain of WEE1 (P30291 whole entry): as the sequence (P30291 whole entry, the tested form may be a part) above
# In short: as §1
# NEK9 = biological target: T2, NEK9; assay: Kinase degradation by Western blotting, NEK9; format: cell-based; settings: read-out: DC50 NEK9, MOLM-14 cells, 24 hours
# In short: as §1
# FAK = FAK (Homo sapiens, UniProt Q05397); assay: Kinase degradation by Western blotting, FAK; format: cell-based; settings: read-out: DC50 FAK, MOLM-14 cells, 24 hours
# Chain of FAK (Q05397 whole entry): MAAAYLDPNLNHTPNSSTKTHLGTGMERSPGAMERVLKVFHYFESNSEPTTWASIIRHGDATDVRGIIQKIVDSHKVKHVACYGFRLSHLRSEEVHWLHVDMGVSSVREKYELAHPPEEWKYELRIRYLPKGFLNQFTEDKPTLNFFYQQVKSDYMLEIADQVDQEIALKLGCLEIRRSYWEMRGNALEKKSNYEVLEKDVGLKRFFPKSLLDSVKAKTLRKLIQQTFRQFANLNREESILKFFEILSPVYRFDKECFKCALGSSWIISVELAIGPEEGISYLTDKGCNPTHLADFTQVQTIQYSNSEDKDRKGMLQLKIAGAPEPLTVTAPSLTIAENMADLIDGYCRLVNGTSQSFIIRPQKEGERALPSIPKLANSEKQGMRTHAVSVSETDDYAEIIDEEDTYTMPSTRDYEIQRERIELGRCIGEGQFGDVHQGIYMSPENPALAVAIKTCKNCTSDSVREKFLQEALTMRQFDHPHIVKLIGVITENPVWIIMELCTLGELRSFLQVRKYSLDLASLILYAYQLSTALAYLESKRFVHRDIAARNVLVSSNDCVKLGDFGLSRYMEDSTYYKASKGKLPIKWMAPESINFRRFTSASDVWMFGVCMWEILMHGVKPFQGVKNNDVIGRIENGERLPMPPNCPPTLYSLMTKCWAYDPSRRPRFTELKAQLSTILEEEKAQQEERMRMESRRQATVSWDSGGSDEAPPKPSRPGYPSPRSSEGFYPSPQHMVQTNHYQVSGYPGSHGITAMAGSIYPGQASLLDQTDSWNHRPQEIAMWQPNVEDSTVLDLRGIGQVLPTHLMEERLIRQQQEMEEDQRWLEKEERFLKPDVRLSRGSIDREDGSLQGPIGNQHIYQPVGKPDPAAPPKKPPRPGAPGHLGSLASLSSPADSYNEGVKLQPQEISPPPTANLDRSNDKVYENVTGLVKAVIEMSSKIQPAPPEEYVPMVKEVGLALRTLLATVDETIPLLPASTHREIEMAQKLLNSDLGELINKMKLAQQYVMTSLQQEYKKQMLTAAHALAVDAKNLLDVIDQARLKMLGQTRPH
# In short: as §1
# CDK4 [5] = biological target: T4, CDK4; assay: HiBiT degradation assay, CDK4; format: cell-based
# In short: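 MOLM-14 cells were lentivirally transduced with HiBiT-tagged kinase (GSGS linker, EF1a promoter) and pooled after 1 μg/ml puromycin selection. Cells were pretreated for 2 h with 1 μM MLN4924, then treated with test compound for 6 h in triplicate or quadruplicate. Lytic HiBiT luminescence was normalised to the matching CellTiter-Glo viability signal and to DMSO for each treatment.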
# [6] = biological target: WEE1 kinase domain (residues 290-576) (Homo sapiens, UniProt P30291); assay: HiBiT degradation assay, WEE1 kinase domain; format: cell-based
# Chain of WEE1 kinase domain (residues 290-576) (P30291 290-576): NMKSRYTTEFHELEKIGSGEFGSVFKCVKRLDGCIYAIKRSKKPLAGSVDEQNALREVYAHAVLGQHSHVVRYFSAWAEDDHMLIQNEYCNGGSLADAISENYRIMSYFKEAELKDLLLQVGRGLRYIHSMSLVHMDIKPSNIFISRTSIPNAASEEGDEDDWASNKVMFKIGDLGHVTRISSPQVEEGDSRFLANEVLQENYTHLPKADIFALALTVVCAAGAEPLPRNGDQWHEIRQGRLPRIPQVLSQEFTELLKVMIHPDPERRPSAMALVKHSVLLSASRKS
# In short: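 Pooled selected cells, checked for kinase expression by lytic HiBiT, grown with 10% FBS and 1% penicillin-streptomycin at 37°C, 5% CO2. Cells were dispensed and treated in triplicate or quadruplicate with DMSO balanced, then lysed for HiBiT luminescence after 6 h. For the MLN4924 arm, cells were pretreated 2 h with 1 μM MLN4924. HiBiT signal was normalized to CellTiter-Glo viability per matching condition and to DMSO.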
# KLHDC2-WEE1 = KLHDC2-WEE1 (Homo sapiens, UniProt P30291+Q9Y2U9); assay: GST pulldown assay with purified KLHDC2 and WEE1 proteins; format: binding
# Chain of KLHDC2-WEE1 (P30291 299-569 limits assumed, one chain of several): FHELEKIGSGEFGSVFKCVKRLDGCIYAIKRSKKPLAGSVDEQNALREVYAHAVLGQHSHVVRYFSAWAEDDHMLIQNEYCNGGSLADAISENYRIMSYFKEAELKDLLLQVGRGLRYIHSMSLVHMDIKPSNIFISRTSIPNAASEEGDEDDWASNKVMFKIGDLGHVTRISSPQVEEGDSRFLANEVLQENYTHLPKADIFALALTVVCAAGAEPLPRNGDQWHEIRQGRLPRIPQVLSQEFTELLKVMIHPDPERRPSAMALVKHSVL
# In short: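 Purified proteins were His6-GST-KLHDC2 (propeller domain, residues 1-362, lacking the autoinhibitory C-terminus; E. coli-expressed) and the WEE1 kinase domain with its tag removed by TEV. They were incubated with DMSO or test compound for 1 h on ice in 20 mM Tris-HCl pH 8.5, 150 mM NaCl, 1 mM TCEP, 0.05% NP-40 substitute. Glutathione-agarose was added for 1 h at 4°C, followed by three washes. Bound material was analysed by SDS-PAGE.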
# WEE1 and CDK4 RNA = assay: RT-PCR of WEE1 and CDK4 RNA; format: cell-based, human; settings: MOLM-14 cells, 1 μM, 24 hours
# WEE1 and CDK4 = assay: Kinase degradation by Western blotting in a panel of cancer cell lines; format: cell-based, human; settings: 1 μM
# In short: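 Cancer cell lines were grown in RPMI-1640 (MOLM-14, MV-4-11, MOLT-4, DLD1, K562, SW480, MDA-MB-231, MCF7), EMEM (Detroit 551) or DMEM (GIST-T1, Hs27), each with 10% FBS and 1% pen-strep at 37°C, 5% CO2. Cells were treated with test compound, washed in PBS and lysed with protease inhibitors. Equal protein was blotted; membranes were blocked in TBST/5% milk, then probed with primaries at 1:1,000 and HRP secondaries at 1:10,000.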
# [7] = biological target: T3, His6-GST-KLHDC2 (residues 1-362, …); assay: AlphaScreen or HTRF
# [8] = 1 μM MLN4924 two hours, then six-hour experiment
molecule,measurement,setting,value
"C=CCn1c(=O)c2cnc(Nc3ccc(N4CCN(C)CC4)cc3)nc2n1-c1cccc(C(C)(C)O)n1 [AZD1775, reference compound]",WEE1 target engagement (in words),[1]; YHJ1039 versus AZD1775,comparable
"CS(=O)(=O)Nc1cccc(-c2csc3cnc(Nc4ccc(N5CCN(CCCCCOc6cccc7c6C(=O)N(C6CCC(=O)NC6=O)C7=O)CC5)cc4)nc23)c1 (centres unmarked) [DB0614, reference compound]",kinase degradation activity compared between compounds,[2],more effective kinase degrader than KYH1872 (26)
same,cytotoxicity,[3],cytotoxic
KYH1872 (26): two-PEG linker connects YHJ1039 with a seven amino acid SelK peptide (PPPMAGG) ({YHJ1039-two‑PEG linker}-PPPMAGG; reading uncertain),KLHDC2 binding (in words),"KLHDC2; biochemical binding assay, limit of detection ~2 nM",binds to the KLHDC2 protein; also recorded: tighter than the limit of detection
same,effect on cell proliferation with MLN4924 co-treatment,MOLM-14 cells; co-treatment with increasing concentrations of MLN4924,blunted the negative effect
same,EC50,"MOLM-14 cells; read-out: Cell viability (EC50), MOLM-14 cells, 72 hours after treatment",1.06 µM
same,DC50,"CDK4 [4]; read-out: DC50 CDK4, Western blotting, 24 hours",0.457 µM
same,time at which CDK4 degradation was observable,CDK4 [4]; time course Western blot,12 h
same,DC50,CDK6,1.07 µM
same,DC50,"WEE1; read-out: DC50 WEE1, Western blotting, 24 hours",0.302 µM
same,time at which WEE1 degradation was observable,WEE1; time course Western blot,12 h
same,DC50,NEK9,1 µM
same,DC50,FAK,0.933 µM
same,CDK4 degradation after MLN4924 pretreatment (HiBiT),CDK4 [5]; [8],prevented WEE1 and CDK4 degradation
same,Dmax CDK4 (HiBiT),"CDK4 [5]; maximum total fraction of the target degraded, given as a fraction, MOLM-14 cells, six hours",0.32
same,WEE1 degradation after MLN4924 pretreatment (HiBiT),[6]; [8],prevented WEE1 and CDK4 degradation
same,DC50 WEE1-KD (HiBiT),"[6]; MOLM-14 cells, six hours, n.d. = not determined (no degradation)","1,290 nM"
same,"kinase degradation (Western blot, in words)",[2]; KYH1872 at 1 and 10 μM,induced the degradation
same,kinase degradation activity compared between compounds,[2],slightly improved degradation activity when compared with KYH1886 (25)
same,induced KLHDC2-WEE1 binding,KLHDC2-WEE1,can induce between KLHDC2-WEE1 binding
same,WEE1 and CDK4 RNA levels,WEE1 and CDK4 RNA,not changed
same,"WEE1 engagement, fold less efficient than ZNL-02-096",[1]; MLN4924 pretreated,~ 300 fold
same,WEE1 and CDK4 degradation in MOLM-14 and MV4-11 cells,WEE1 and CDK4,displayed WEE1 and CDK4 degradation
"KYH2011 (27): identical to KYH1872 (26) except reversed methionine stereocenter, PPP(D-Met)AGG ({YHJ1039-PEG2′}-PPP[dM]AGG; reading uncertain; also: printed as PPP(D-Met)AGG)",Kd,"KLHDC2; read-out: KLHDC2 binding (KD), TR-FRET, FITC-PPPMAGG probe, His6-GST-KLHDC2",0.155 µM
same,inhibition of cell proliferation (in words),"MOLM-14 cells; MOLM-14 cells, 72 hours",did not cause kinase degradation or inhibit cell proliferation
{YHJ1039-two‑PEG linker}-PPPMAGG (reading uncertain) [KYH1872 (26)],Kd,[7],< 0.002 µM
